From ChEMBL document CHEMBL2321674, “Design, synthesis and biological evaluation of sulfur-containing 1,1-bisphosphonic acids as antiparasitic agents” (Eur J Med Chem, 2013)

Experiments:
Vero = assay: Cytotoxicity against african green monkey Vero cells assessed as cell viability at 25 uM; type: cell-based; conditions: chlorocebus sabaeus
Toxoplasma gondii = assay: Antiparasitic activity against Toxoplasma gondii tachyzoite expressing red fluorescence protein assessed as growth inhibition by fluorescence plate reader; type: functional; conditions: read-out: ED50 (the source's name)
How it was run: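 T. gondii tachyzoites expressing red fluorescent protein, filtered (3 μm) and needle-passed, inoculated at 10^4/well onto confluent hTerT monolayers in DMEM-HG with 1% FBS, 2 mM glutamine, 1 mM pyruvate, serial drug dilutions; 37 °C, 5% CO2, fluorescence read daily from bottom (ex 510/em 540 nm).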

[1] = biological target: T1, Farnesyl diphosphate synthase (Toxoplasma gondii, UniProt Q197X6); assay: Inhibition of Toxoplasma gondii farnesyl diphosphate synthase assessed as incorporation of [4-14C]IPP measured at 37 degC
T1 sequence (Q197X6 whole entry): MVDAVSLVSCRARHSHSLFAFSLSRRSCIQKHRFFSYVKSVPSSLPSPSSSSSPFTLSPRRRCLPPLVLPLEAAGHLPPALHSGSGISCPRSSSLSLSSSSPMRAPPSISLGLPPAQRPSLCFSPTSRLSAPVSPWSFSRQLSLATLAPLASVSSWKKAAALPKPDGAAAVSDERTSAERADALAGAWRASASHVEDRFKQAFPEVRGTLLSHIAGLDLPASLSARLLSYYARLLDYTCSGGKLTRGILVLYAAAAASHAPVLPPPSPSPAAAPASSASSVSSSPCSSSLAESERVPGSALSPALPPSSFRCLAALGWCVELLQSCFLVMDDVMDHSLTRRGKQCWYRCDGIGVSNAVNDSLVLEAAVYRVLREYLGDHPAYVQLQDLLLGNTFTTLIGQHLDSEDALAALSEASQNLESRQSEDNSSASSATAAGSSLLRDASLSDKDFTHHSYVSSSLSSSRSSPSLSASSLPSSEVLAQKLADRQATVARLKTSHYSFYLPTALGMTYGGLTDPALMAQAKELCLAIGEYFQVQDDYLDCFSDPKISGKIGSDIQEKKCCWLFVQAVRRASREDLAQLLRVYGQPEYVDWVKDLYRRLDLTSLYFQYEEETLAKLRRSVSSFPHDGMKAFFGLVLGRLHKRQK

Trypanosoma cruzi = assay: Antiparasitic activity against Trypanosoma cruzi amastigotes infected in gamma-irradiated vero cells assessed as growth inhibition measured after 3 days by fluorescence assay; type: functional; conditions: light or radiation study, 72 h, read-out: ED50 (the source's name)
[2] = biological target: T2, Farnesyl diphosphate synthase (Trypanosoma cruzi, UniProt Q8WS26); assay: Inhibition of Trypanosoma cruzi farnesyl diphosphate synthase assessed as incorporation of [4-14C]IPP measured at 37 degC
T2 sequence (Q8WS26 whole entry): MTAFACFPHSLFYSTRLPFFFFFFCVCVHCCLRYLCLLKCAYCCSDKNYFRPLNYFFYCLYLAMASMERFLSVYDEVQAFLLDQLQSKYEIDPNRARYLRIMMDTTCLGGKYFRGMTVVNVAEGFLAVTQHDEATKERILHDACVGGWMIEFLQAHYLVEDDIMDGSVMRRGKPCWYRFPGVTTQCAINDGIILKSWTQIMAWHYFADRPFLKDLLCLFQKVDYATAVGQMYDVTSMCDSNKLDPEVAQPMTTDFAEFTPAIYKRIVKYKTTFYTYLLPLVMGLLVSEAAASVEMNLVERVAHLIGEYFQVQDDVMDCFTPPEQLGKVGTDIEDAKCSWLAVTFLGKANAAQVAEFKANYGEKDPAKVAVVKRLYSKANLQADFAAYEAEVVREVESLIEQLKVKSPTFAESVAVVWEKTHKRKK

[3] = Cytotoxicity against hTerT cells assessed as growth inhibition measured at > 200 uM after 3 to 4 days by Alamar Blue assay; type: cell-based; conditions: human
How it was run: (§1)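 Non-irradiated confluent hTERT cells in phenol-red-free high-glucose DMEM with 10% Cosmic Calf Serum, washed, serial drug dilutions in quadruplicate, 35 °C, 7% CO2 for 3–4 days. AlamarBlue at 10% of culture volume, 6 h at 35 °C, absorbance at 570 and 600 nm. Percent growth inhibition = 100 minus percent reduction difference versus untreated control; DMSO as toxicity control.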

[4] = Cytotoxicity against hTerT cells assessed as growth inhibition measured at > 1000 uM after 3 to 4 days by Alamar Blue assay; type: cell-based; conditions: human; how it was run: as §1
[5] = Cytotoxicity against hTerT cells assessed as growth inhibition measured at >= 500 uM after 3 to 4 days by Alamar Blue assay; type: cell-based; conditions: human; how it was run: as §1

In the case of `CCCCC[S+]([O-])CC(P(=O)(O)O)P(=O)(O)O` (stereo not drawn), the Activity (Vero) is reported as “Non-toxic”, the EC50 (Toxoplasma gondii) is reported as greater than 10 µM and the IC50 [1] is reported as greater than 10 µM. The EC50 (Trypanosoma cruzi) was greater than 20 µM and the IC50 [2] was greater than 10 µM.
In the case of `CCCC[S+]([O-])CC(P(=O)(O)O)P(=O)(O)O` (stereo not drawn), the Activity (Vero) is reported as “Non-toxic”, the EC50 (Toxoplasma gondii) is reported as greater than 10 µM and the IC50 [1] is reported as greater than 10 µM. For the same molecule, the EC50 (Trypanosoma cruzi) was greater than 20 µM and the IC50 [2] was greater than 10 µM.
`O=C(Cn1ccnc1[N+](=O)[O-])NCc1ccccc1` [BENZNIDAZOLE] gave an EC50 (Trypanosoma cruzi) of 1.7 µM.
In the case of `CCSCC(P(=O)(O)O)P(=O)(O)O`, the Activity (Vero) is reported as “Non-toxic”, the EC50 (Toxoplasma gondii) is reported as greater than 10 µM and the IC50 [1] is reported as 1.83 µM. The EC50 (Trypanosoma cruzi) was greater than 20 µM and the IC50 [2] was 0.627 µM.
With `CCCSCC(P(=O)(O)O)P(=O)(O)O` the Activity (Vero) was “Non-toxic”, the EC50 (Toxoplasma gondii) was greater than 10 µM and the IC50 [1] was 0.066 µM. The EC50 (Trypanosoma cruzi) was greater than 20 µM and the IC50 [2] was 0.925 µM.
In the case of `CCCCCS(=O)(=O)CC(P(=O)(O)O)P(=O)(O)O`, the Activity (Vero) is reported as “Non-toxic”, the EC50 (Toxoplasma gondii) is reported as greater than 10 µM and the IC50 [1] is reported as greater than 10 µM. It also gave an EC50 (Trypanosoma cruzi) greater than 20 µM and an IC50 [2] greater than 10 µM.
With `CCCCCCCSCC(P(=O)(O)O)P(=O)(O)O` the Activity (Vero) was “Non-toxic”, the Activity [3] was “Non-toxic” and the EC50 (Toxoplasma gondii) was 0.97 µM. The IC50 [1] was 0.069 µM, the EC50 (Trypanosoma cruzi) was greater than 20 µM and the IC50 [2] was greater than 10 µM.
For `CCCCCCCCSCC(P(=O)(O)O)P(=O)(O)O`, the Activity [4] was “Non-toxic”, the Activity (Vero) was “Non-toxic” and the EC50 (Toxoplasma gondii) was 2.6 µM. The IC50 [1] was 0.024 µM, the EC50 (Trypanosoma cruzi) was 15.8 µM and the IC50 [2] was 6.39 µM.
With `CCCCCCCNCC(O)(P(=O)(O)O)P(=O)(O)O` the Activity (Vero) was “Non-toxic”, the EC50 (Toxoplasma gondii) was greater than 10 µM and the IC50 [1] was greater than 1 µM. The EC50 (Trypanosoma cruzi) was greater than 20 µM and the IC50 [2] was greater than 10 µM.
In the case of `CCCCCCCCCSCC(P(=O)(O)O)P(=O)(O)O`, the Activity [5] is reported as “Non-toxic”, the Activity (Vero) is reported as “Non-toxic” and the EC50 (Toxoplasma gondii) is reported as 1.2 µM. It also gave an IC50 [1] of 0.025 µM, an EC50 (Trypanosoma cruzi) of 12.8 µM and an IC50 [2] of 1.7 µM.
For `CCCCCC[S+]([O-])CC(P(=O)(O)O)P(=O)(O)O` (stereo not drawn), the Activity (Vero) was “Non-toxic”, the EC50 (Toxoplasma gondii) was greater than 10 µM and the IC50 [1] was greater than 10 µM. For the same molecule, the EC50 (Trypanosoma cruzi) was greater than 20 µM and the IC50 [2] was greater than 10 µM.
In the case of `CCCCCC(C)NCC(P(=O)(O)O)P(=O)(O)O` (stereo not drawn), the Activity (Vero) is reported as “Non-toxic”, the EC50 (Toxoplasma gondii) is reported as 11.4 µM and the IC50 [1] is reported as less than 1 µM. For the same molecule, the EC50 (Trypanosoma cruzi) was greater than 20 µM and the IC50 [2] was greater than 10 µM.
`O=P(O)(O)C(O)(Cc1cccnc1)P(=O)(O)O` [RISEDRONIC ACID] showed an EC50 (Toxoplasma gondii) of 2.4 µM and an EC50 (Trypanosoma cruzi) of 55 µM.
For `CCCCCSCC(P(=O)(O)O)P(=O)(O)O`, the Activity (Vero) was “Non-toxic”, the EC50 (Toxoplasma gondii) was greater than 10 µM and the IC50 [1] was 0.11 µM. The EC50 (Trypanosoma cruzi) was greater than 20 µM and the IC50 [2] was greater than 10 µM.
For `CCCCCCCCCCSCC(P(=O)(O)O)P(=O)(O)O`, the Activity (Vero) was “Non-toxic”, the Activity [3] was “Non-toxic” and the EC50 (Toxoplasma gondii) was 1.8 µM. The IC50 [1] was 0.021 µM, the EC50 (Trypanosoma cruzi) was greater than 20 µM and the IC50 [2] was 0.097 µM.
With `CCCCCCCCC[S+]([O-])CC(P(=O)(O)O)P(=O)(O)O` (stereo not drawn) the Activity [4] was “Non-toxic”, the Activity (Vero) was “Non-toxic” and the EC50 (Toxoplasma gondii) was 1.4 µM. It also gave an IC50 [1] of 0.056 µM, an EC50 (Trypanosoma cruzi) of 19.4 µM and an IC50 [2] greater than 10 µM.
In the case of `CCCCCCCC[S+]([O-])CC(P(=O)(O)O)P(=O)(O)O` (stereo not drawn), the Activity (Vero) is reported as “Non-toxic”, the EC50 (Toxoplasma gondii) is reported as 3 µM and the IC50 [1] is reported as 0.016 µM. The EC50 (Trypanosoma cruzi) was greater than 20 µM and the IC50 [2] was greater than 10 µM.
In the case of `CCCCCCC[S+]([O-])CC(P(=O)(O)O)P(=O)(O)O` (stereo not drawn), the Activity (Vero) is reported as “Non-toxic”, the EC50 (Toxoplasma gondii) is reported as 5 µM and the IC50 [1] is reported as 0.009 µM. It also gave an EC50 (Trypanosoma cruzi) greater than 20 µM and an IC50 [2] greater than 10 µM.
With `CCCCCCSCC(P(=O)(O)O)P(=O)(O)O` the Activity (Vero) was “Non-toxic”, the EC50 (Toxoplasma gondii) was 6.5 µM and the IC50 [1] was 0.307 µM. For the same molecule, the EC50 (Trypanosoma cruzi) was greater than 20 µM and the IC50 [2] was greater than 10 µM.
For `CCCCCCCCCC[S+]([O-])CC(P(=O)(O)O)P(=O)(O)O` (stereo not drawn), the Activity (Vero) was “Non-toxic”, the EC50 (Toxoplasma gondii) was 7.6 µM and the IC50 [1] was greater than 10 µM. It also gave an EC50 (Trypanosoma cruzi) greater than 20 µM and an IC50 [2] greater than 10 µM.
With `CCCCCCCC[S+](C)CC(P(=O)(O)O)P(=O)(O)O.F[B-](F)(F)F` (stereo not drawn) the Activity (Vero) was “Non-toxic”, the EC50 (Toxoplasma gondii) was 7 µM and the IC50 [1] was 0.013 µM. For the same molecule, the EC50 (Trypanosoma cruzi) was greater than 20 µM and the IC50 [2] was 0.04 µM.
With `CCCCSCC(P(=O)(O)O)P(=O)(O)O` the Activity (Vero) was “Non-toxic”, the EC50 (Toxoplasma gondii) was greater than 10 µM and the IC50 [1] was 0.048 µM. The EC50 (Trypanosoma cruzi) was greater than 20 µM and the IC50 [2] was 0.789 µM.
